According to the RNAGym collection of RNA variant scans (doi:10.1101/gad.245936.114):
This sample holds only a part of the variants without activity.

B1: tRNA (parent)
chain: CUCUCGGUAGCCAAGUUGGUUUAAGGCGCAAGACUUUAAUUUAUCACUACGAAAUCUUGAGAUCGGGCGUUCGACUCGCCCCCGGGAGAUUUUUUCCUCGAGCAA

Variants of: B1
Assay: nonsense suppression (GFP-seq) (ratio to wild type); higher = more function; SUP4oc tRNA, yeast GFP reporter sort-seq
Summary of the method: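 Nonsense suppression (GFPSEQ) is the median GFP/RFP ratio of each sorting bin, weighted by the variant's estimated share of cells in that bin and expressed relative to the unmutated parent tRNA. Yeast strains carried genome-integrated variants of an ochre-suppressor tRNA from a library with ~3% random mutations, plus a galactose-driven GFP ochre reporter and RFP, and were grown in raffinose/galactose medium containing 80 mg/L adenine. Cells were sorted into GFP/RFP bins, each bin was Illumina-sequenced (phred ≥30), and variants were kept only with ≥100 reads and ≥30 cells.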

Variant | nonsense suppression
C29U A33U | 0.0316
C27G C81G | ≤ 0.026
G25C U63A | ≤ 0.026
C27A C83G G84C | ≤ 0.026
C29G U55A | ≤ 0.026
A24G U70G | ≤ 0.026
C27U G59U G61U G66U | ≤ 0.026
C27A G59U | ≤ 0.026
G26C U55C | 0.0525
G26C U55A | ≤ 0.026
C29U A31G | 0.0421
C27A G61U G86U | ≤ 0.026
G26C U63G | ≤ 0.026
A30G A31G A60U | 0.726
G28C A60C | 0.235
A24G C29U | 0.0384
C29U G85A | 1.14
C29U G85U | 0.0262
G25U C34A U71A U76A | ≤ 0.026
G25U G61A G67U | ≤ 0.026
G28A U35G G65U G73A C80U | ≤ 0.026
C29U G84A | 0.0288
G25A G59C U63C | ≤ 0.026
G28A C82U | 1.15

Variant | nonsense suppression
A30C A31U | ≤ 0.026
C29G G78A | ≤ 0.026
C27G U57C G59U G86U | ≤ 0.026
G26U G28U | ≤ 0.026
G25C A60G | 0.0619
C29U A31C C68U C77A | ≤ 0.026
A24G | 0.188
A24U | 0.487
G28U A62G U63A A74C | ≤ 0.026
G25U G28U C29G C72G C81A | ≤ 0.026
G28A A31G | 0.98
C27A A30C A60G C77G C81A | ≤ 0.026
A24U A60G G65U G88C A89G | ≤ 0.026
C27G U71G | ≤ 0.026
G26U C64G | ≤ 0.026
C29G G86A | ≤ 0.026
A24G G85A | 0.189
C27U C75A | 0.641
C27U G61C | 0.0306
C27U | 0.183
C29G G32A G67U C75A | ≤ 0.026
G26A U70A | ≤ 0.026
C27U C77A | ≤ 0.026
A24G C68A C82G G84U | ≤ 0.026

Variant | nonsense suppression
C27U U58A G59A | ≤ 0.026
C29U C64U | 0.035
C29G A87G | ≤ 0.026
G26C C81U | ≤ 0.026
G26U G69U C79U | ≤ 0.026
C29U A30G A54C C75A | 0.0386
C27U A62U | 0.0346
C27U A62G | ≤ 0.026
G26C U57A A89C | ≤ 0.026
C29A C72A U76A | ≤ 0.026
G25A C75G G78A | ≤ 0.026
G28A G66C A87U | ≤ 0.026
C27A A62C | 0.349
G25A U57C | ≤ 0.026
C27A G84A G86C | ≤ 0.026
C29U C83U | 0.0384
C27U A31U | 0.0324
C27G G28A | ≤ 0.026
C29U A54U | 0.869
G25U U63G | 0.0371
C29A C75U | 0.0265
G28C G61A U63C | 0.041
C29U U57A U63G | ≤ 0.026
G26U A74C U76G | ≤ 0.026

Variant | nonsense suppression
G26U A31G A54U U57C G73C | ≤ 0.026
G28C C64U | 0.0765
C29A G73A | ≤ 0.026
A30C U55A | ≤ 0.026
C29A A30C | ≤ 0.026
G28U A30C A33G A54G U76C C79A | ≤ 0.026
A24G A60G | 0.0307
G28A C56G A89C | ≤ 0.026
C29G U58A | ≤ 0.026
A30G A33G | 0.046
G26A C27A | ≤ 0.026
G26A C27G | ≤ 0.026
G28C U57A | 0.0447
G28C U57C | 0.0349
C29A A60G | 0.0331
C27U U35A U58A G65A G78C | ≤ 0.026
G25A G32U | ≤ 0.026
C27A C34G A60U C77U | ≤ 0.026
G28A G61A | 0.8
G28A G84A G86C | ≤ 0.026
G25U C34U G59A | 1.15
G25A G26C | ≤ 0.026
C29U U57G G85C | ≤ 0.026
G25U C75U | ≤ 0.026

Variant | nonsense suppression
C27A U55A G85A | ≤ 0.026
G25A G26U C56G | 0.0585
G28U U71G | ≤ 0.026
G25C C77U C80G | ≤ 0.026
A24G G61A U76C | 0.0509
G28C G78C | ≤ 0.026
G28C G78A | 0.0288
G28C G59A | ≤ 0.026
G25U G73U | ≤ 0.026
A24G A87G | 0.0583
G28C U55C | 0.183
G28C U55G | ≤ 0.026
C29A U55G | ≤ 0.026
A24U A62G | 0.0414
A24U A62U | 0.0332
A24U A62C | ≤ 0.026
A24U G78U | 0.0565
C29U A87G | 0.438
C27G C80U C83A | ≤ 0.026
C29U U76A G84U | ≤ 0.026
G26A U71G | ≤ 0.026
A24G A31U C34U A74G | ≤ 0.026
G26C A60C | 0.027
G25U U58G C68G | ≤ 0.026

Variant | nonsense suppression
G28C A89G | 0.0403
C29G C34G | ≤ 0.026
A24U C72G | 0.03
C27U U63C | 0.0314
G28U G78A | 0.0292
G28U G78U | 0.0435
A30C U70C | ≤ 0.026
G28C G73U | 0.0322
G28C A33U C82U A89U | ≤ 0.026
A24G U55C | 0.0553
A24U U63A | 0.119
A24U U63C | 0.0344
G26C G61A | ≤ 0.026
C27U G28A | 0.0265
A24U A60U | 0.0572
A24U A60G | 0.0422
G25A U70C G73U | ≤ 0.026
A24G A30U U70G C72A | ≤ 0.026
G26A C29G A30G A33G | ≤ 0.026
G28A A54U | 1.1
G28A A54C | 0.878
C29U G73A | 0.238
G28C G61C | 0.386
C29A U57A G73A | ≤ 0.026

Variant | nonsense suppression
G26U G65C U71A G78U | ≤ 0.026
A24U U58C G85A | ≤ 0.026
G26U G88C | ≤ 0.026
A30C U58G | 1.02
C27G G73C | ≤ 0.026
A24U C29A C79U | ≤ 0.026
G28C C34A C68G A89U | ≤ 0.026
G28C C34A C68G A89G | ≤ 0.026
A24U A87G | 0.147
A24U G85A A87G | 0.215
A24U A31G | 0.229
C27U G65U | ≤ 0.026
C27U G65A | 0.0374
C27G U55A A60C | 0.809
A30G | 1.11
G26U U70G C79U | ≤ 0.026
C29U A30U | 0.124
C29U A30C | 0.196
C29U A30G | 1.1
C29U G65A C81U | 1.14
G26U U71G G85U | ≤ 0.026
A24U U35G A89G | ≤ 0.026
G28U A54U | ≤ 0.026
